ChEMBL document CHEMBL5108076, “Target-Focused Library Design by Pocket-Applied Computer Vision and Fragment Deep Generative Linking” (J Med Chem, 2022)
pIC50: −log10 of the molar value.

Experiments:
CDK8/Cyclin C = CDK8/Cyclin C (Homo sapiens, UniProt P49336); experiment: Inhibition of Alexa fluor 647 labeled kinase tracer binding to human CDK8/cyclin C incubated for 1 hr by FRET based LanthaScreen Eu-Kinase binding assay; type: protein-complex assay
[1] = molecular target: CDK8/Cyclin C (Homo sapiens) (UniProt P49336+P24863); experiment: Inhibition of Alexa fluor 647 labeled kinase tracer binding to human CDK8/cyclin C at 10 uM incubated for 1 hr by FRET based LanthaScreen Eu-Kinase binding assay relative to control; type: protein-complex assay
Summary of the method: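 Tagged CDK8/CyclinC (5 nM final) with biotin anti-His antibody and Eu-streptavidin; competitor at 10 μM; Alexa Fluor 647 tracer 236 (Kd 8 nM) at 10 nM final. Buffer: HEPES 50 mM pH 7.5, MgCl2 10 mM, EGTA 1 mM, Brij-35 0.01%. Incubated 1 h at room temperature. TR-FRET read with excitation at 337 nm and emission at 665/620 nm. Mean ± SEM of two independent experiments.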

CDK8/Cyclin C, sequence (P49336 whole entry): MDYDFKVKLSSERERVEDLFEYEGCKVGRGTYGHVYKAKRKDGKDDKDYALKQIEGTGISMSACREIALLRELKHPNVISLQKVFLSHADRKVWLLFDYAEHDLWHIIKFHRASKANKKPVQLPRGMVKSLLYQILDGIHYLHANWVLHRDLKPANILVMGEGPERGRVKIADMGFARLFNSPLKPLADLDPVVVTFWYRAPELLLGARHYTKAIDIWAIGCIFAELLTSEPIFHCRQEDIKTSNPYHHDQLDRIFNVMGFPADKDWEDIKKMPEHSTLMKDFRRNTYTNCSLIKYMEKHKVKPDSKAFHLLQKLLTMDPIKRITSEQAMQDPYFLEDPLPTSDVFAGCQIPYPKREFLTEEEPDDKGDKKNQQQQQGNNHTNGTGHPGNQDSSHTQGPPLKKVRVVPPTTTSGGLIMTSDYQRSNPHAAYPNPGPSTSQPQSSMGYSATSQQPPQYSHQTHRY
CDK8/Cyclin C, sequence (P24863 whole entry, further chain): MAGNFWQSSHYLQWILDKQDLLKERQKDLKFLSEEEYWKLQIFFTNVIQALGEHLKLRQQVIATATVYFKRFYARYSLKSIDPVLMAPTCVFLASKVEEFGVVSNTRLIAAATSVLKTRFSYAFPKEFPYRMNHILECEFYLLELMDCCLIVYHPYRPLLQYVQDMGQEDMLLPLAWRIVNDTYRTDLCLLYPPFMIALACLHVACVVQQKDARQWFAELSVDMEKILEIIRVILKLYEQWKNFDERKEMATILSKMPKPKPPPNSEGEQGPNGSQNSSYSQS

Row | SMILES | pIC50 (CDK8/Cyclin C) | inhibition [1] [%]
1 | COc1ccc(OC(=O)c2cccnc2)cc1 | – | > 50
2 | COc1ccc(C(O)Cc2cccnc2)cc1 (stereo not drawn) | – | > 50
3 | CCOc1ccc(C(=O)Oc2cccnc2)cc1 | 6.42 | > 50
4 | CCOc1ccc(C(=O)Oc2cncc(C3CCN(c4ccccc4)CC3)c2)cc1 | < 4.60 | –
5 | O=C(Nc1ccncc1)c1ccncc1 | – | > 50
6 | Cc1ccc(SC(C)C(=O)NCc2cccnc2)cc1 (stereo not drawn) | – | > 50

The next lines start with the values.

Row | pIC50 (CDK8/Cyclin C) | inhibition [1] [%] | SMILES
7 | < 4.60 | – | CCOc1ccc(C(=O)Oc2cncc(NC(=O)Nc3ccccc3)c2)cc1
8 | 6.45 | – | CCOc1ccc(C(=O)Oc2cnccc2NC(=O)Nc2ccccc2)cc1
9 | < 4.60 | – | CCOc1ccc(C(=O)Oc2cncc(-c3cnn(-c4ccccc4)c3)c2)cc1
10 | 8.19 | – | CCOc1ccc(C(=O)Oc2cnccc2-c2cnn(-c3ccccc3)c2)cc1
11 | 6.84 | – | CCOc1ccc(C(=O)Oc2cnccc2C2CCN(c3ccccc3)CC2)cc1
12 | – | > 50 | c1ccc(COc2ccc(OCc3ccccn3)cc2)nc1
